The record followed here is ChEMBL document CHEMBL4152256, “Structure-activity relationship of new antimalarial 1-aryl-3-susbtituted propanol derivatives: Synthesis, preliminary toxicity profiling, parasite life cycle stage studies, target exploration, and targeted delivery” (Eur J Med Chem, 2018).

SMILES strings stand for the structures. pIC50: −log10 of the molar value.

Series [1] relates to Plasmodium falciparum. Kind of series: Antiplasmodial activity against multidrug-resistant Plasmodium falciparum FCR-3 by [3H]-hypoxanthine incorporation assay. Format: functional, organism-based, FCR-3/Gambia. To be noted: Plasmodium falciparum, FCR-3/Gambia. The essentials:
(§1)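 Blood-stage P. falciparum 3D7 and FCR-3 were tested by a modified [3H]-hypoxanthine incorporation assay. Chloroquine was the reference in all runs.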

For series [2], the system named is Plasmodium falciparum. Kind of series: Antiplasmodial activity against chloroquine-sensitive Plasmodium falciparum 3D7 by [3H]-hypoxanthine incorporation assay. Format: functional, organism-based. To be noted: Plasmodium falciparum, 3D7. The essentials:
as §1

A short description of series [3]: Cytotoxicity against human HepG2A16 cells by MTT assay. Format: cell-based. The note with it: HepG2A16 cells. An outline of the steps: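 MTT viability assay on HepG2-A16 cells, giving CC50 values.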
Series [4] can be described thus: Selectivity index, ratio of CC50 for human HepG2A16 cells by MTT assay to IC50 for multidrug-resistant Plasmodium falciparum FCR-3. Format: toxicity. To be noted: HepG2A16 cells, read-out: Ratio CC50/IC50. The essentials:
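HepG2-A16 human hepatoma cells were tested by MTT viability assay to give CC50. Blood-stage activity was measured against the multidrug-resistant P. falciparum FCR-3 strain by [3H]-hypoxanthine incorporation to give IC50. SI = CC50 HepG2 / FCR-3 IC50.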

On to `OC(CCN1CC=C(c2ccc(F)cc2)CC1)c1ccc(F)c(F)c1` (centres undefined), for which the pIC50 is 5.70 with Plasmodium falciparum [1] and 5.55 in the series with Plasmodium falciparum [2]. Further, in series [3], half-maximal cytotoxicity (CC50) was put at 97 µM. In series [4], the selectivity ratio stood at 48.
In the case of `O=[N+]([O-])c1ccc(N2CCN(CCC(O)c3ccc(F)c4ccccc34)CC2)c(C(F)(F)F)c1` (centres undefined), in the series with Plasmodium falciparum [1], the pIC50 was 6.30.
`O=[N+]([O-])c1ccc(N2CCC(NCCC(O)c3ccccc3)CC2)c(C(F)(F)F)c1` (centres undefined): the values for the negative-log IC50 (pIC50) with Plasmodium falciparum [1] and with Plasmodium falciparum [2] were 5.74 and 5.35, respectively. Besides, the cytotoxic concentration (CC50) in series [3] amounted to 27.6 µM. The selectivity ratio in series [4] turned out to be 15.
On the same counts, the results for `COc1ccccc1N1CCN(CCC(O)c2ccc(-c3ccccc3)cc2)CC1` (centres undefined) are 5.56, 5.14, 24.4 µM and 9.
The matching figures for `COc1ccc(C(O)CCN2CC=C(c3ccc(F)cc3)CC2)c(OC)c1` (centres undefined): 5.02, 4.62, 91.4 µM and 10.
The matching figures for `OC(CCN1CC=C(c2ccc(F)cc2)CC1)c1ccc(Cl)cc1` (centres undefined): 5.64, 5.45, 110 µM and 48.
The compound `OC(CCN1CCN(c2ccc(C(F)(F)F)cc2)CC1)c1ccc(F)c2ccccc12` (centres undefined) showed a negative-log IC50 (pIC50) in the series with Plasmodium falciparum [1] of 6.03.
`OC(CCN1CC=C(c2ccc(F)cc2)CC1)c1ccc(F)c(Cl)c1` (centres undefined): the negative-log IC50 (pIC50) in the series on Plasmodium falciparum [1] is 5.15; in the series with Plasmodium falciparum [2], 5.64. Also, in series [3], the 50% cytotoxic concentration (CC50) turned out to be 54.1 µM. Moreover, in series [4], the selectivity ratio is 8.
On the same counts, the results for `COc1ccccc1N1CCN(CCC(O)c2ccc3ccccc3c2)CC1` (centres undefined) are 5.58, 5.39, 95 µM and 36.
On the same counts, the results for `COc1ccccc1N1CCN(CCC(O)c2ccccc2)CC1` (centres undefined) are 4.81, 4.86, above 612 µM and above 39.
